High-throughput results deposited in PubChem BioAssay by several laboratories.
Lmaj promast: Leishmania major promastigote growth inhibition, primary screen; inhibition, % at 10 µM; 200,000 compounds, 9% hits; Leishmania major promastigotes, resazurin fluorescence viability; in the data active means inhibition above about 50%;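 further: promastigotes grown with compound for 44 hours at 28 °C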
HCT116 PTEN-null: growth suppression of PTEN-null HCT116, primary screen, cell-based, CellTiter-Glo; 140,000 compounds, 1.2% hits; viability, % at 10 µM; HCT116 PTEN-null viability, 60 h; active compounds read low;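 active means viability at or below a set limit, 4 SD under the median of all tested compounds, cut at about 3.7% in these data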;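 further: PTEN knockout HCT116 line with beta catenin targeted HCT116 as companion control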
Dynein cargo inh: inhibitors of GR-EGFP nuclear translocation, primary screen, dynein cargo transport inhibitor project, imaging, high-content, 3617.4 mouse cells; test concentration mostly 20 µM; stimulated with dexamethasone, 1 µM; active compounds read low; z-score, hits read low; 220,000 compounds, 0.47% hits;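 active means plate z-score of nuclear minus cytoplasmic receptor signal below a set negative limit, without overly bright fluorescence or cell loss, cut at about -3.5 in these data, passing the limit was not always enough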;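 further: z-score of nuclear minus cytoplasmic ring GR-EGFP intensity difference per well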
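Medium: Induction medium lacking tetracycline, stripped serum | Probe or stimulus: 1.0 µM final dexamethasone stimulus | Schedule: 48 h induction, then 1 h compound, then 30 min agonist, 37 °C | Signal: Automated 10x imaging of fixed Hoechst-stained cells | Evaluation: Per-cell GR-EGFP intensity, nucleus versus surrounding cytoplasmic ring, well-averaged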
Autophagy HCS: autophagy modulators in MEF cells, primary screen, imaging, high-content, MEF GFP-LC3. 190,000 compounds, 0.98% hits. calls only at 10 µM (by protocol). MEF GFP-LC3 puncta imaging; test concentration mostly 10 µM;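 active means percentage of spot-positive cells more than 3 SD above its plate mean, without a fluorescence outlier flag or 80% toxicity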;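 further: spot-positive cell cutoff set from DMSO-treated cells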
HCT116 bCat-KO: primary screen for growth suppressors in beta-catenin knockout HCT116 cells (colon tumor, human); 140,000 compounds, 1.5% hits; AID 818, 2007; HCT116 beta-catenin knockout viability, CellTiter-Glo, 60 h; active compounds read low; viability, % at 10 µM;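 active means viability at or under a set limit, the compound median less 4 SD, cut at about 6% in these data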;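 further: 0% = Hyamine 1622 control at 20 µM and 100% = untreated cell control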
* marks the source's active call; other numbers are inactive results; i = inactive; / = no result shown; + = active, no number. In the library only some 9.2% were active in any assay of this set; here they are far more common.

SMILES	Lmaj promast	HCT116 PTEN-null	Dynein cargo inh	Autophagy HCS	HCT116 bCat-KO
Cc1ccc(NC(=S)N2CCC(N(C)CC3CCCO3)CC2)c(C)c1 (stereo not given)	90*	91	0.035	i	88
Cc1cc(Oc2nc3c(C)cccn3c(=O)c2/C=C(\C#N)S(=O)(=O)c2ccc(Cl)cc2)ccc1Cl	80*	1.4*	-0.014	i	3.9*
COc1cccc(CNC(=O)CCNS(=O)(=O)c2cccs2)c1	-7	87	-0.79	i	102
O=C(N/N=C\C=C\c1ccco1)c1cc(-c2ccc3ccccc3c2)n[nH]1	13	3.6*	0.31	i	7
COc1ccc(/C=C/C(=O)c2oc3ccc(F)cc3c2C)cc1	3	78	-0.37	i	77
COC(=O)c1sc(NC(=O)c2ccc([N+](=O)[O-])o2)c(C#N)c1C	/	/	0.14	/	/
COCCCNC(=O)c1oc2ccc(S(=O)(=O)N(C)C3CCCCC3)cc2c1C	97*	77	0.81	i	89
COCCCn1c(SCc2ccccc2)nc2cc(OC)c(OC)cc2c1=N	64*	69	1.9	i	75
O=C(Nc1ccccc1)N1N=C(c2cccs2)CC1c1cccs1 (stereo not given)	89*	74	0.28	i	81
CC(=O)Nc1ccc(Nc2nc(C)c([N+](=O)[O-])c(Nc3ccccc3)n2)cc1	91*	58	0.035	i	54
Cc1c(C(=O)NCCC2=CCCCC2)cccc1[N+](=O)[O-]	8	91	1.2	i	95
COC(=O)CCN(C1CCCCC1)S(=O)(=O)c1ccc(S(=O)(=O)NC2CCCCC2)cc1	99*	65	0.86	i	79
Cc1ccc(-c2nnn(CC(=O)N(c3ccccc3F)C(C(=O)NCC3CCCO3)c3c[nH]c4ccccc34)n2)cc1 (stereo not given)	88*	78	-0.29	i	94
CN(C)N1C(N)=C(C#N)C(c2ccccc2)C2=C1CCCC2=O (stereo not given)	0	/	-0.03	i	/
CC(NC(=O)Nc1ccccc1)C(c1ccccc1)N1CCOCC1 (stereo not given)	52*	91	-0.022	i	97
CC1CCC(N(CCCN)Cc2ccco2)CC1C (stereo not given)	22	/	-0.83	i	/
O=C(/C=C/c1ccncc1)c1cc(Cl)ccc1O	/	/	-0.59	/	/
COc1ccccc1N(C)S(=O)(=O)c1ccc(C(=O)OCC(=O)N2CCCCCC2)cc1	100*	/	-0.69	i	/
O=C(CCCn1cnc([N+](=O)[O-])n1)Nc1cccc(Cl)c1Cl	94*	102	0.3	i	83
CCOC(=O)c1sc2nc(SCC(=O)N(CC)CC)n(CCCN3CCCC3=O)c(=O)c2c1C	24	/	-0.91	i	/
COc1ccc(CCN2C(=O)NC(NC(=O)CCc3ccccc3)(C(F)(F)F)C2=O)cc1OC (stereo not given)	70*	86	1.6	i	80
Cc1cc(C=O)c(C)n1-c1cc(C(F)(F)F)ccc1N1CCOCC1	94*	59	0.27	i	74
Nc1nc(CCl)nc(Nc2ccccc2)n1	49	/	-1.3	i	/
CCOC(=O)C(C)c1ccc2cc(OC)ccc2c1 (stereo not given)	-4	82	-0.23	i	78
CCCOC(=O)c1ccc(NS(=O)(=O)c2cccs2)cc1	-4	96	-0.9	i	90
SMILES	Lmaj promast	HCT116 PTEN-null	Dynein cargo inh	Autophagy HCS	HCT116 bCat-KO
O=C(NCCCn1ccnc1)C1c2ccccc2Oc2ccccc21	1	95	-0.62	/	94
CCOc1cc(NC(=O)c2ccco2)c(OCC)cc1NC(=O)COc1ccccc1C	-5	/	-0.62	+	/
COc1ccc(OCC(=O)NCCCN2CCOCC2)cc1	16	102	3.7	i	99
CSc1ccccc1NC(=S)Nc1ccc(S(N)(=O)=O)cc1	2	/	-0.69	i	/
CCC(CO)NCc1ccc(OCC(=O)Nc2cccc(C(F)(F)F)c2)c(OC)c1 (stereo not given)	95*	90	-0.52	i	89
CC(C)c1cc(N=NC(N)=O)cc(C(C)C)c1O	-3	/	-0.58	i	/
CCC(C)(C(=O)Nc1c(C)cccc1C)N(C)C(=O)c1ccc2ccccc2n1 (stereo not given)	/	/	0.13	/	/
CCOC(=O)C1(CCOc2ccccc2)CCN(Cc2ccc3nonc3c2)CC1	92*	/	-1	i	/
CN(C)C(=O)COc1ccc2ccc(=O)oc2c1	-3	86	-0.33	i	95
CC1(c2ccc(Cl)cc2)NC(=O)N(CC(=O)N2CCCC2)C1=O (stereo not given)	-8	97	0.17	i	100
CCN(CC)S(=O)(=O)c1cc(C(=O)OCC(=O)NC2CCCc3ccccc32)ccc1C (stereo not given)	51*	102	-0.3	i	95
O=C(Nc1ccccc1N1CCOCC1)c1cc(-c2ccco2)nc2ccccc12	2	52	-0.25	i	63
Nc1ncnc(Sc2ccc(Cl)cc2)c1[N+](=O)[O-]	67*	31	-0.27	i	36
CC(C)NC(=O)CCNC(=O)c1ccc(F)cc1	-2	84	0.049	i	81
CCOC(=O)C1CCCN(C(=O)c2cn(C)c3ccc(S(=O)(=O)N(C)C)cc3c2=O)C1 (stereo not given)	-6	110	-0.35	+	95
COc1ccc(OS(=O)(=O)c2c(C)noc2C)cc1	/	/	0.15	/	/
N#Cc1c2c(c(NCc3ccco3)n3c1nc1ccccc13)CCC2	8	92	0.88	i	89
CCCCCCOc1ccc(/C(N)=N/O)cc1	87*	83	-0.82	i	96
COC(OC)c1ccc(C#N)c(=O)[nH]1	-8	/	0.58	i	/
O=C(CCN1C(=O)c2ccccc2C1=O)Nc1cccnc1	-9	99	0.97	i	101
FC(F)(F)c1cccc(Cc2noc(CN3CCC(c4ccncc4)CC3)n2)c1	98*	/	-0.31	i	/
CCN1C(=O)/C(=C2/Sc3ccc(OC)cc3N2C)SC1=Nc1ccc(C(C)=O)cc1	-2	/	0.15	i	/
CC(=O)c1sc(-c2ccc(Cl)cc2)nc1C	-4	/	-0.22	i	/
Cc1nn(CCCC(=O)Nc2cc(Oc3ccccc3)cc([N+](=O)[O-])c2)c(C)c1[N+](=O)[O-]	99*	89	-1	i	86
O=C1N/C(=N/O)S/C1=C\c1ccccc1-n1cccn1	11	/	-0.31	i	/
